ChEMBL document CHEMBL4177752, “Discovery of Novel Schizocommunin Derivatives as Telomeric G-Quadruplex Ligands That Trigger Telomere Dysfunction and the Deoxyribonucleic Acid (DNA) Damage Response” (J Med Chem, 2018)
pIC50, pKd: −log10 of the molar value. The source made the active and inactive calls. The rule behind the calls is not given here.

Legend:
[1] = tested on: SiHa; assay: Antiproliferative activity against human SiHa cells after 48 hrs by MTT assay; assay type: functional, cell-based
Summary of the method: (§1)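 Cells seeded at 5.0×10^3 per well and exposed to a range of compound concentrations for 48 h. MTT (2.5 mg/mL solution) was then added for 4 h, formazan was dissolved in DMSO, and OD was read at 570 nm. HL-60 was grown in RPMI-1640 with 10% FBS, the other lines in DMEM with 10% FBS, at 37 °C and 5% CO2. Triplicates; IC50 taken from mean OD versus concentration curves.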

[2] = tested on: HL-60; assay: Antiproliferative activity against human HL60 cells after 48 hrs by MTT assay; assay type: functional, cell-based; details: HL-60, 48 h; summary of the method: as §1
[3] = Binding affinity to hairpin duplex DNA (unknown origin) by SPR method
Summary of the method: (§2)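 SPR: biotinylated HTG21 or hairpin DNA (200 nM) was folded in 50 mM Tris-HCl pH 7.4 with 100 mM KCl and captured to about 1,000 RU on an NLC chip against a blank reference cell. Ligand at 0.625–40 µM was injected at 25 µL/min (400 s association, 300 s dissociation) at 25 °C. The chip was regenerated with 1 M KCl and blank sensorgrams were subtracted.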

[4] = tested on: HeLa; assay: Antiproliferative activity against human HeLa cells after 48 hrs by MTT assay; assay type: functional, cell-based; summary of the method: as §1
[5] = tested on: U2OS; assay: Antiproliferative activity against human U2OS cells after 48 hrs by MTT assay; assay type: functional, cell-based; summary of the method: as §1
[6] = tested on: A549; assay: Antiproliferative activity against human A549 cells after 48 hrs by MTT assay; assay type: functional, cell-based; details: A549, 48 h; summary of the method: as §1
[7] = molecular target: Quadruplex DNA; assay: Binding affinity to HTG21 telomeric G-quadruplex DNA (unknown origin) by SPR method; assay type: nucleic-acid assay; summary of the method: as §2
[8] = tested on: Quadruplex DNA; assay: Stabilization of F21T telomeric G-quadruplex DNA (unknown origin) assessed as change in melting temperature at 1 uM by FRET assay; assay type: nucleic-acid assay
Summary of the method: (§3)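 FRET melting: 0.2 µM F21T or F10T (FAM/TAMRA-labelled), with or without 1.0 µM ligand, in 10 mM Tris-HCl pH 7.4 with 60 mM KCl. Excitation 470 nm, emission 530 nm, read every 1 °C from 37–99 °C at 1 °C/min with a 30 s hold. ΔTm = Tm(DNA+ligand) − Tm(DNA).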

[9] = Stabilization of F10T hairpin duplex DNA (unknown origin) assessed as change in melting temperature at 1 uM by FRET assay; summary of the method: as §3
[10] = Inhibition of telomerase (unknown origin) by TRAP-LIG assay; set-up: species or system Homo sapiens
[11] = Binding affinity to hairpin duplex DNA (unknown origin) at 40 uM by SPR method; summary of the method: as §2
[12] = tested on: Quadruplex DNA; assay: Stabilization of F21T telomeric G-quadruplex DNA (unknown origin) at 1 uM in presence of non-fluorescent duplex DNA ds26 by FRET assay; assay type: nucleic-acid assay
Summary of the method: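 Competition FRET: 0.2 µM F21T with 1 µM ligand, plus or minus unlabelled duplex ds26 at 3 µM (15-fold) or 10 µM (50-fold), in 10 mM Tris-HCl pH 7.4 with 60 mM KCl. Melting monitored at 470/530 nm over 37–99 °C.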

[13] = tested on: Quadruplex DNA; assay: Stabilization of telomeric G-quadruplex DNA in human SiHa cells assessed as increase in BG4 foci per nucleus at 2 uM after 24 hrs by DAPI staining-based immunofluorescence method relative to control; assay type: cell-based
Summary of the method: (§4)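 Cells were treated 24 h with 2 µM compound or 0.1% DMSO, then fixed (4% paraformaldehyde), permeabilized (0.5% Triton X-100) and blocked (5% goat serum). Staining used BG4 (80 ng/µL, 37 °C 3 h) with anti-FLAG, and/or γ-H2AX, TRF2 or POT1 antibodies at 4 °C overnight. Alexa 488/555 secondaries and DAPI followed. Foci or co-localized foci per nucleus were counted by confocal microscopy; mean ± SEM, two-tailed unpaired t test.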

[14] = tested on: Quadruplex DNA; assay: Stabilization of telomeric G-quadruplex DNA in human SiHa cells assessed as induction of DNA damage response by measuring gamma-H2AX foci formation per nucleus at 2 uM after 24 hrs by DAPI staining-based immunofluorescence method relative to control; assay type: cell-based; summary of the method: as §4
[15] = tested on: U2OS; assay: Cell cycle arrest in human U2OS cells at 1 uM after 12 hrs by propidium iodide staining-based flow cytometric method; assay type: functional
Summary of the method: (§5)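 SiHa or U2OS cells (2.0×10^5 per well) were treated with compound or DMSO for 12 h, fixed in ice-cold 70% ethanol overnight, and stained with 50 µg/mL PI plus RNase A for 30 min at room temperature in the dark. 10,000 events were collected by flow cytometry to give the phase distribution.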

[16] = tested on: Quadruplex DNA; assay: Stabilization of telomeric G-quadruplex DNA in human U2OS cells assessed as increase in BG4 foci per nucleus at 2 uM after 24 hrs by DAPI staining-based immunofluorescence method; assay type: cell-based; summary of the method: as §4
[17] = tested on: SiHa; assay: Cell cycle arrest in human SiHa cells at 1 uM after 12 hrs by propidium iodide staining-based flow cytometric method; assay type: functional; summary of the method: as §5

Row | Structure (SMILES) | pIC50 [2] | pKd [3] | pIC50 [4] | pIC50 [5] | pIC50 [6] | pKd [7] | ΔTm [8] [°C] | ΔTm [9] [°C] | pIC50 [10] | Activity [11] | Activity [12] | pIC50 [1] | Activity [13] | Activity [14] | Activity [15] | Activity [16] | Activity [17]
1 | CN1CCN(c2cc3c(cc2F)/C(=C/c2nc4cc(NCCN5CCCCC5)c(F)cc4c(=O)[nH]2)C(=O)N3)CC1 | 5.54 | 4.80 | 5.55 | 5.28 | 5.85 | 5.06 | 21.4 | 0.2 | – | – | – | 5.36 | – | – | – | – | –
2 | CN(C)CCCNc1c2ccccc2nc2c1[nH]c1ccccc12 | – | – | – | – | – | – | 11.6 | 5.2 | – | – | inactive | – | – | – | – | – | –
3 | CN1CCN(c2cc3c(cc2F)/C(=C/c2nc4cc(NCCCn5ccnc5)c(F)cc4c(=O)[nH]2)C(=O)N3)CC1 | < 4.30 | – | < 4.30 | < 4.30 | < 4.30 | 4.68 | 11.5 | 0.5 | – | inactive | – | < 4.30 | – | – | – | – | –
4 | CN1CCN(c2cc3c(cc2F)/C(=C/c2nc4cc(N5CCN(C)CC5)c(F)cc4c(=O)[nH]2)C(=O)N3)CC1 | 4.91 | – | < 4.30 | < 4.30 | < 4.30 | < 4.40 | 12.2 | 0.1 | – | inactive | – | < 4.30 | – | – | – | – | –
5 | CN1CCN(c2cc3c(cc2F)/C(=C/c2nc4cc(NCCN5CCCC5)c(F)cc4c(=O)[nH]2)C(=O)N3)CC1 | 5.57 | – | 4.98 | 5.15 | 5.25 | 4.68 | 22.7 | 0.1 | – | inactive | – | 5.03 | – | – | – | – | –
6 | CN(C)CCCNc1cc2nc(/C=C3/C(=O)Nc4cc(N5CCN(C)CC5)ccc43)n(C)c(=O)c2cc1F | 4.51 | < 4.40 | 4.85 | 4.90 | 4.81 | 4.52 | 7.4 | 0.1 | – | – | – | 4.85 | – | – | – | – | –

More lines, in order of rising pIC50 [2], values ahead:

Row | pIC50 [2] | pKd [3] | pIC50 [4] | pIC50 [5] | pIC50 [6] | pKd [7] | ΔTm [8] [°C] | ΔTm [9] [°C] | pIC50 [10] | Activity [11] | Activity [12] | Structure (SMILES) | pIC50 [1] | Activity [13] | Activity [14] | Activity [15] | Activity [16] | Activity [17]
7 | 5.11 | – | 4.80 | 5.20 | 5.66 | < 4.40 | 18 | 0.2 | – | inactive | – | CN(C)CCNc1cc2nc(/C=C3\C(=O)Nc4cc(N5CCN(C)CC5)ccc43)[nH]c(=O)c2cc1F | 5.47 | – | – | – | – | –
8 | 5.19 | – | 5.15 | 5.08 | 4.84 | 4.74 | 18.2 | 0.3 | – | inactive | – | CN(C)CCCNc1cc2nc(/C=C3\C(=O)Nc4cc(N(C)CCCN(C)C)c(F)cc43)[nH]c(=O)c2cc1F | 5.54 | – | – | – | – | –
9 | 5.39 | – | 4.37 | 4.69 | 4.71 | < 4.40 | 8.4 | 0.1 | < 4.40 | inactive | Active | CN(C)CCCNc1ccc2c(=O)[nH]c(/C=C3\C(=O)Nc4ccccc43)nc2c1 | 4.56 | inactive | inactive | inactive | inactive | inactive
10 | 5.42 | – | 4.75 | 5.05 | 5.23 | 5.12 | 24.6 | 0.1 | 4.91 | inactive | Active | CN(C)CCCNc1cc2nc(/C=C3\C(=O)Nc4cc(N5CCN(C)CC5)c(F)cc43)[nH]c(=O)c2cc1F | 5.31 | – | – | – | – | –
